# Assays:
# [1] = target: Botulinum neurotoxin type A (Clostridium botulinum, UniProt P0DPI0)
# Plasma [2] = assay: Metabolic stability in Sprague-Dawley rat plasma assessed as compound remaining at 1 uM measured at 3 hrs by LC-MS/MS analysis; assay type: ADME, cell-free
# In short: (§1)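 Compound at 1.0 μM was incubated in plasma at 37 °C and sampled at 0, 1, 3, 5 and 24 h. Proteins were precipitated with cold acetonitrile containing internal standard, and samples were analysed by LC–MS/MS for percent remaining. Half-life came from regression analysis.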
# Plasma [3] = assay: Half life in Sprague-Dawley rat plasma at 1 uM by LC-MS/MS analysis; assay type: ADME, cell-free
# In short: as §1
# Liver microsome [4] = assay: Drug metabolism in Sprague-Dawley rat liver microsomes assessed as metabolic rate at 1 uM by reversed phase LC/MS analysis; assay type: ADME
# In short: (§2)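 Liver microsomes were from humans (pooled from 10 male donors) or male Sprague–Dawley rats aged 8–10 weeks. Incubations used 0.125 mg/mL total protein and 1.0 μM drug at 37 °C, sampled at 0, 5, 15, 30 and 60 min. Parent-to-product transitions were read by reversed-phase LC with triple quadrupole MS, and % remaining was taken relative to time zero. t1/2 = −ln(2)/k, with k from log–linear regression.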
# [5] = Aqueous solubility of the compound at pH 6.8 after 24 hrs by shake flask method; assay type: physicochemical; details: buffer, pH 6.8, 24 h
# In short: (§3)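 Miniaturized shake-flask method: analyte at 1.0 mM in aqueous solution at pH 1.0 or 6.8, shaken gently (600 rpm) in a syringeless filter at room temperature for 24 h. Filtrate was collected after a further 30 min, diluted in 50:50 MeCN/water with 0.1% formic acid, and analysed by LC–MS/MS. Calibration range was 0.05–12.5 μM at pH 6.8 and 5.0–25000 μM at pH 1.0.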
# Liver microsome [6] = assay: Drug metabolism in human liver microsomes assessed as metabolic rate at 1 uM by reversed phase LC/MS analysis; assay type: ADME
# In short: as §2
# Liver microsome [7] = assay: Half life in Sprague-Dawley rat liver microsomes at 1 uM by reversed phase LC/MS analysis; assay type: ADME
# In short: as §2
# Plasma [8] = assay: Half life in human plasma at 1 uM by LC-MS/MS analysis; assay type: ADME, cell-free
# In short: as §1
# [9] = Aqueous solubility of the compound at pH 1 after 24 hrs by shake flask method; assay type: physicochemical
# In short: as §3
# Liver microsome [10] = assay: Half life in human liver microsomes at 1 uM by reversed phase LC/MS analysis; assay type: ADME
# In short: as §2
# Plasma [11] = assay: Metabolic stability in human plasma assessed as compound remaining at 1 uM measured at 3 hrs by LC-MS/MS analysis; assay type: ADME, cell-free
# In short: as §1
# Serum = assay: Drug uptake in serum of alzheimer patient at 250 to 750 mg, po; assay type: ADME, cell-free; details: human, read-out: Drug uptake
# Homo sapiens = species on record: Homo sapiens; assay: Half life in human; assay type: ADME, organism-based; details: in vivo
# Sequence of Botulinum neurotoxin type A (P0DPI0 2-448 limits assumed): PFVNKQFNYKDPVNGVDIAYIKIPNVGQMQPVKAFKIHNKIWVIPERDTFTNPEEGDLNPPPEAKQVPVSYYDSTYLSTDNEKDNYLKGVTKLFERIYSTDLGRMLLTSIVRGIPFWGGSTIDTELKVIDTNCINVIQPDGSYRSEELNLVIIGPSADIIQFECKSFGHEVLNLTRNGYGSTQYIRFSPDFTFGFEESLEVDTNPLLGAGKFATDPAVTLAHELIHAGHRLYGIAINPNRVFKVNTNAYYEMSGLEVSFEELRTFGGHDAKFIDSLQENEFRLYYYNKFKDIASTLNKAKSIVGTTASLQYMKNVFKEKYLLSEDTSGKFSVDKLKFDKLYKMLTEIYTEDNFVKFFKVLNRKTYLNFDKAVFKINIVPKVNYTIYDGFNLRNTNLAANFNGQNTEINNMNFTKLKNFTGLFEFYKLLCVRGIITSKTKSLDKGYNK
smiles,measurement,setting,value
Cc1cccc(NC(c2ccc(C)s2)c2ccc3ccc(C)nc3c2O)n1 (stereo unspecified),IC50,[1],> 100 µM
Cc1ccc(C(Nc2ccccn2)c2ccc3cccnc3c2O)cc1 (stereo unspecified),IC50,[1],2.5 µM
CCCC(=O)NC(c1ccccc1Cl)c1ccc2cccnc2c1O (stereo unspecified),IC50,[1],> 100 µM
COc1cccc(C(NC(C)=O)c2ccc3cccnc3c2O)c1 (stereo unspecified),IC50,[1],> 100 µM
Oc1c(C(Nc2ccccn2)c2ccccc2)ccc2cccnc12 (stereo unspecified),Stability,Plasma [2],67.3%
same,t1/2,Plasma [3],13.5 h
same,Drug metabolism,Liver microsome [4],0.637 µM/min/mg
same,solubility,[5],0.078 µM
same,IC50,[1],2.2 µM
same,Drug metabolism,Liver microsome [6],0.186 µM/min/mg
same,t1/2,Liver microsome [7],0.143 h
same,t1/2,Plasma [8],11.4 h
same,solubility thermodynamic at 24 h,[9],1170 µM
same,t1/2,Liver microsome [10],0.493 h
CC(C)Oc1c(C(Nc2ccccn2)c2ccccc2)ccc2cccnc12 (stereo unspecified),IC50,[1],> 100 µM
CC(C)C(=O)NC(c1ccccc1Cl)c1ccc2cccnc2c1O (stereo unspecified),IC50,[1],> 100 µM
O=C(NC(c1ccccc1Cl)c1ccc2cccnc2c1O)c1ccccc1 (stereo unspecified),IC50,[1],0.8 µM
Cc1ccccc1C(Nc1ccccn1)c1ccc2cccnc2c1O (stereo unspecified),IC50,[1],3.6 µM
Cc1ccc2ccc(C(Nc3ccccn3)c3ccccc3C)c(O)c2n1 (stereo unspecified),IC50,[1],1.6 µM
Cc1cccc(NC(c2ccccc2[N+](=O)[O-])c2ccc3ccc(C)nc3c2O)n1 (stereo unspecified),IC50,[1],10.7 µM
Cc1ccnc(NC(c2ccccc2[N+](=O)[O-])c2ccc3ccc(C)nc3c2O)c1 (stereo unspecified),IC50,[1],0.9 µM
Cc1ccnc(NC(c2ccccn2)c2ccc3cccnc3c2O)c1 (stereo unspecified),IC50,[1],13.4 µM
Cc1ccnc(NC(c2ccccn2)c2ccc3ccc(C)nc3c2O)c1 (stereo unspecified),IC50,[1],2.1 µM
Cc1ccnc(NC(c2cccc([N+](=O)[O-])c2)c2ccc3cccnc3c2O)c1 (stereo unspecified),IC50,[1],4.6 µM
Cc1ccnc(NC(c2cccc([N+](=O)[O-])c2)c2ccc3ccc(C)nc3c2O)c1 (stereo unspecified),IC50,[1],1.1 µM
Cc1ccc2ccc(C(Nc3ccccn3)c3cccc(OCc4ccccc4)c3)c(O)c2n1 (stereo unspecified),IC50,[1],1.4 µM
Cc1cccc(NC(c2cccc(OCc3ccccc3)c2)c2ccc3ccc(C)nc3c2O)n1 (stereo unspecified),IC50,[1],3.5 µM
COc1cccc(C(Nc2cc(C)ccn2)c2ccc3ccc(C)nc3c2O)c1 (stereo unspecified),IC50,[1],2 µM
Cc1ccnc(NC(c2ccc(Cl)c(Cl)c2)c2ccc3cccnc3c2O)c1 (stereo unspecified),IC50,[1],1.5 µM
Cc1ccnc(NC(c2ccc(Cl)c(Cl)c2)c2ccc3ccc(C)nc3c2O)c1 (stereo unspecified),IC50,[1],1.2 µM
COc1ccc(C(Nc2ccccn2)c2ccc3cccnc3c2O)cc1OC (stereo unspecified),IC50,[1],6.2 µM
COc1ccc(C(Nc2ccccn2)c2ccc3ccc(C)nc3c2O)cc1OC (stereo unspecified),IC50,[1],3 µM
Oc1c(C(Nc2ccccn2)c2ccc(F)cc2)ccc2cccnc12 (stereo unspecified),IC50,[1],7.1 µM
Cc1ccc2ccc(C(Nc3ccccn3)c3ccc(F)cc3)c(O)c2n1 (stereo unspecified),IC50,[1],2.8 µM
Cc1ccc(C(Nc2ccccn2)c2ccc3ccc(C)nc3c2O)cc1 (stereo unspecified),IC50,[1],2.1 µM
CC(=O)NC(c1ccc(C)cc1)c1ccc2cccnc2c1O (stereo unspecified),IC50,[1],> 100 µM
CC(=O)NC(c1ccc(N(C)C)cc1)c1ccc2cccnc2c1O (stereo unspecified),IC50,[1],> 100 µM
CN(C)c1ccc(C(NC(=O)Cc2ccccc2)c2ccc3cccnc3c2O)cc1 (stereo unspecified),IC50,[1],7.1 µM
Cc1ccnc(NC(c2ccc(N(C)C)cc2)c2ccc3cccnc3c2O)c1 (stereo unspecified),IC50,[1],3.5 µM
Cc1ccnc(NC(c2ccc(N(C)C)cc2)c2ccc3ccc(C)nc3c2O)c1 (stereo unspecified),IC50,[1],2.5 µM
Cc1cccc(NC(c2ccc(N(C)C)cc2)c2ccc3ccc(C)nc3c2O)n1 (stereo unspecified),IC50,[1],4.5 µM
Cc1ccnc(NC(c2ccc([N+](=O)[O-])cc2)c2ccc3ccc(C)nc3c2O)c1 (stereo unspecified),Stability,Plasma [2],98.5%
same,t1/2,Plasma [3],109 h
same,Drug metabolism,Liver microsome [4],0.271 µM/min/mg
same,Stability,Plasma [11],92.2%
same,IC50,[1],1 µM
same,Drug metabolism,Liver microsome [6],0.047 µM/min/mg
same,t1/2,Liver microsome [7],0.338 h
same,t1/2,Plasma [8],42 h
same,solubility thermodynamic at 24 h,[9],997 µM
same,t1/2,Liver microsome [10],1.93 h
COc1ccc(C(Nc2ccccn2)c2ccc3cccnc3c2O)cc1 (stereo unspecified),Stability,Plasma [2],42.2%
same,t1/2,Plasma [3],5 h
same,Drug metabolism,Liver microsome [4],0.487 µM/min/mg
same,Stability,Plasma [11],53.4%
same,IC50,[1],5.6 µM
same,Drug metabolism,Liver microsome [6],0.242 µM/min/mg
same,t1/2,Liver microsome [7],0.188 h
same,t1/2,Plasma [8],6.1 h
same,solubility thermodynamic at 24 h,[9],102 µM
same,t1/2,Liver microsome [10],0.378 h
COc1ccc(C(Nc2ccccn2)c2ccc3ccc(C)nc3c2O)cc1 (stereo unspecified),Stability,Plasma [2],86.6%
same,t1/2,Plasma [3],5 h
same,Drug metabolism,Liver microsome [4],0.627 µM/min/mg
same,Stability,Plasma [11],66.2%
same,IC50,[1],1.9 µM
same,Drug metabolism,Liver microsome [6],0.324 µM/min/mg
same,t1/2,Liver microsome [7],0.147 h
same,t1/2,Plasma [8],10.7 h
same,solubility thermodynamic at 24 h,[9],76.7 µM
same,t1/2,Liver microsome [10],0.283 h
Cc1ccc2ccc(C(Nc3ccccn3)c3ccc(C)s3)c(O)c2n1 (stereo unspecified),IC50,[1],2 µM
Oc1c(C(Nc2ccccc2Cl)c2ccccn2)ccc2cccnc12 (stereo unspecified),IC50,[1],5.6 µM
Oc1c(C(Nc2ccccc2Cl)c2cccnc2)ccc2cccnc12 (stereo unspecified),IC50,[1],1.9 µM
CCOC(=O)c1ccc(NC(c2ccccn2)c2ccc3cccnc3c2O)cc1 (stereo unspecified),IC50,[1],5.1 µM
CCOC(=O)c1ccc(NC(c2cccnc2)c2ccc3cccnc3c2O)cc1 (stereo unspecified),IC50,[1],2.9 µM
COC(=O)c1cccc(NC(c2ccccn2)c2ccc3cccnc3c2O)c1 (stereo unspecified),IC50,[1],7.8 µM
COC(=O)c1cccc(NC(c2cccnc2)c2ccc3cccnc3c2O)c1 (stereo unspecified),IC50,[1],4.2 µM
CCCOC(=O)c1ccc(NC(c2ccccn2)c2ccc3cccnc3c2O)cc1 (stereo unspecified),IC50,[1],5.6 µM
CCCOC(=O)c1ccc(NC(c2cccnc2)c2ccc3cccnc3c2O)cc1 (stereo unspecified),IC50,[1],3 µM
COc1ccc(C)cc1NC(c1ccccn1)c1ccc2cccnc2c1O (stereo unspecified),IC50,[1],5.1 µM
COc1ccc(C)cc1NC(c1cccnc1)c1ccc2cccnc2c1O (stereo unspecified),IC50,[1],4.4 µM
Cc1cc(Cl)ccc1NC(c1ccccn1)c1ccc2cccnc2c1O (stereo unspecified),IC50,[1],5.2 µM
Cc1cc(Cl)ccc1NC(c1cccnc1)c1ccc2cccnc2c1O (stereo unspecified),IC50,[1],2.3 µM
Cc1cccc(NC(c2ccccn2)c2ccc3cccnc3c2O)c1 (stereo unspecified),IC50,[1],16.7 µM
Cc1cccc(NC(c2cccnc2)c2ccc3cccnc3c2O)c1 (stereo unspecified),IC50,[1],6.7 µM
Oc1c(CNc2ccccn2)ccc2cccnc12,Stability,Plasma [2],76.3%
same,t1/2,Plasma [3],12.9 h
same,Drug metabolism,Liver microsome [4],0.149 µM/min/mg
same,Stability,Plasma [11],96.1%
same,IC50,[1],26.7 µM
same,Drug metabolism,Liver microsome [6],0.203 µM/min/mg
same,t1/2,Liver microsome [7],0.613 h
same,t1/2,Plasma [8],14.2 h
same,solubility thermodynamic at 24 h,[9],1140 µM
same,t1/2,Liver microsome [10],0.452 h
Cc1ccc2c(Cl)cc(I)c(O)c2n1,IC50,[1],14.1 µM
Cc1ccnc(NC(c2ccc([N+](=O)[O-])cc2)c2ccc3cccnc3c2O)c1 (stereo unspecified),Stability,Plasma [2],100%
same,t1/2,Plasma [3],51.1 h
same,Drug metabolism,Liver microsome [4],0.13 µM/min/mg
same,Stability,Plasma [11],90.9%
same,IC50,[1],4.3 µM
same,Drug metabolism,Liver microsome [6],0.215 µM/min/mg
same,t1/2,Liver microsome [7],0.703 h
same,t1/2,Plasma [8],24.4 h
same,solubility thermodynamic at 24 h,[9],1050 µM
same,t1/2,Liver microsome [10],0.425 h
CCC(=O)NC(c1ccc(OC)c(OC)c1)c1ccc2cccnc2c1O (stereo unspecified),IC50,[1],> 100 µM
COc1cccc(C(Nc2cc(C)ccn2)c2ccc3cccnc3c2O)c1 (stereo unspecified),IC50,[1],3.3 µM
CCC(=O)NC(c1ccc(N(C)C)cc1)c1ccc2cccnc2c1O (stereo unspecified),IC50,[1],> 100 µM
CCC(=O)NC(c1ccccc1Cl)c1ccc2cccnc2c1O (stereo unspecified),IC50,[1],> 100 µM
Cc1ccc2cccc(O)c2n1 [8-HYDROXY QUINALDINE],IC50,[1],> 30 µM
Oc1c(Cl)cc(Cl)c2cccnc12 [CHLOROXINE],Stability,Plasma [2],100%
same,t1/2,Plasma [3],67.7 h
same,Drug metabolism,Liver microsome [4],0.1 µM/min/mg
same,Stability,Plasma [11],100%
same,solubility,[5],0.532 µM
same,IC50,[1],11.5 µM
same,Drug metabolism,Liver microsome [6],0.112 µM/min/mg
same,t1/2,Liver microsome [7],0.917 h
same,t1/2,Plasma [8],18.6 h
same,solubility thermodynamic at 24 h,[9],326 µM
same,t1/2,Liver microsome [10],0.815 h
Cc1ccc2c(Cl)cc(Cl)c(O)c2n1 [CHLORQUINALDOL],Stability,Plasma [2],96.9%
same,t1/2,Plasma [3],115 h
same,Drug metabolism,Liver microsome [4],0.142 µM/min/mg
same,Stability,Plasma [11],92.2%
same,IC50,[1],10.1 µM
same,Drug metabolism,Liver microsome [6],0.19 µM/min/mg
same,t1/2,Liver microsome [7],0.643 h
same,t1/2,Plasma [8],24.5 h
same,solubility thermodynamic at 24 h,[9],1100 µM
same,t1/2,Liver microsome [10],0.48 h
Oc1c(I)cc(Cl)c2cccnc12 [CLIOQUINOL],Stability,Plasma [2],83.9%
same,t1/2,Plasma [3],136 h
same,Drug metabolism,Liver microsome [4],0.071 µM/min/mg
same,concentration,Serum,13 µM
same,Stability,Plasma [11],100%
same,IC50,[1],20.3 µM
same,Drug metabolism,Liver microsome [6],0.086 µM/min/mg
same,t1/2,Liver microsome [7],1.28 h
same,t1/2,Plasma [8],42.4 h
same,t1/2,Homo sapiens,11 h
same,solubility thermodynamic at 24 h,[9],38.1 µM
same,t1/2,Liver microsome [10],1.06 h
Oc1cccc2cccnc12 [OXYQUINOLINE],IC50,[1],> 30 µM

# Reference: ChEMBL document CHEMBL3112564, “Identification of clinically viable quinolinol inhibitors of botulinum neurotoxin A light chain” (J Med Chem, 2014)
